Results pooled from the literature.
Each line is one published result; the experiments were not run side by side.
Effect on: cell growth or viability

| Structure (SMILES) | cell line | assay | setting | quantity | result |
| --- | --- | --- | --- | --- | --- |
| O=C(O)C(Cl)Cl | LoVo | MTT | 72 h | IC50 | > 50 µM |
| O=c1c2ccccc2nc(S)n1-c1ccccc1 | LoVo | LDH | 200 µg/mL, 24 h | viability | 63% |
| CCCCCCCCCCCCCCCC[N+](C)(C)C | LLC-PK1 | MTT |  | IC50 | 6 µM |
| Cc1cccc(-n2ncc(Cl)c(Cl)c2=O)c1 | NCI-H2122 | resazurin | 96 h | IC50 | 1.15 µM |
| COc1c2c(cc3c1OCO3)[C@]13C=C[C@H](OC)C[C@@H]1[N@](C2)C[C@H]3OC(=O)c1ccoc1 | A2780 | WST-1 |  | IC50 | > 10 µM |
| O=C(O)CCCc1ccc(N(CCCl)CCCl)cc1 | A2780 | CCK-8 | 48 h | IC50 | > 50 µM |
| N.N.[Cl][Pt][Cl] | LoVo | ATP luminescence |  | GI50 | 1.7 µg/mL |
| O=c1ccc2ccc3occc3c2o1 | RD | WST-1 | 48 h | IC50 | 12.9 µM |
| COc1c2c(cc3c1OCO3)[C@]13C=C[C@H](OC)C[C@@H]1[N@](C2)C[C@H]3OC(=O)c1ccco1 | A2780 | WST-1 |  | IC50 | > 10 µM |
| O=c1ccc2cc3ccoc3cc2o1 | RD | WST-1 | 48 h | IC50 | 28.3 µM |
| c1ccc2c(c1)[I+]c1ccccc1-2 | Caco-2 | trypan blue | 48 h | IC50 | ~0.01 µM |
